Assay [1] is described as follows: inhibitors of TNFa-induced NFkB p65 translocation, primary screen, imaging, HUVEC, MLSMR starter and 10KST1 sets (AID 438;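 active = inhibition above 20% together with a positive visual image hit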;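 note: compound added about 3h40 before a 20 min TNFalpha stimulation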;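 for inhibition: signal is the nuclear over cytoplasmic p65 intensity ratio per well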). Particulars: HUVEC TNFa-induced p65 nuclear translocation; cell count: measured here: nuclei count (cytotoxicity indicator), at 2.08 µM; inhibition: at 2 µM, stronger effect = higher value, 0% TNFa-plus-vehicle, 100% no-TNFa wells.
A short description of assay [2]: endothelial E-selectin expression blockers – imaging, HUVEC, immunofluorescence, MLSMR starter and 10KST1 sets, primary screen (AID 487;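 active = visually confirmed hit in the image check and inhibition above 20%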;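 for inhibition: signal is fraction of cell area covered by stained E-selectin grains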;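 for nuclei count: 100% = median nuclei count of all wells on the same plate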). The note with it: HUVEC TNFalpha-induced E-selectin immunofluorescence imaging, at 2 µM; inhibition: stronger effect = higher value; nuclei count: measured here: cell number, toxicity.
The nature of assay [3]: Primary imaging screen for DUSP6 inhibitors that restore phospho-Erk in transfected HeLa cells, chemical complementation (AID 609;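 active = compounds giving at least 50% inhibition in the cell-based MKP-3 phosphatase rescue imaging test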;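 for inhibition: phospho-Erk level distribution per well compared with pooled transfected vehicle control wells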). Particulars: HeLa MKP-3 transfected, phospho-Erk imaging KS statistic, at 10 µM, cells stimulated with TPA for 15 min.
The target of assay [4] is Dual specificity protein phosphatase 6 (Homo sapiens) (UniProt Q16828). Described as above. The note with it: HeLa MKP-3 transfected, phospho-Erk imaging KS statistic; at 10 µM; stronger effect = higher value; cells stimulated with TPA for 15 min.
Chain of Dual specificity protein phosphatase 6 (Homo sapiens) (Q16828 whole entry, looked up): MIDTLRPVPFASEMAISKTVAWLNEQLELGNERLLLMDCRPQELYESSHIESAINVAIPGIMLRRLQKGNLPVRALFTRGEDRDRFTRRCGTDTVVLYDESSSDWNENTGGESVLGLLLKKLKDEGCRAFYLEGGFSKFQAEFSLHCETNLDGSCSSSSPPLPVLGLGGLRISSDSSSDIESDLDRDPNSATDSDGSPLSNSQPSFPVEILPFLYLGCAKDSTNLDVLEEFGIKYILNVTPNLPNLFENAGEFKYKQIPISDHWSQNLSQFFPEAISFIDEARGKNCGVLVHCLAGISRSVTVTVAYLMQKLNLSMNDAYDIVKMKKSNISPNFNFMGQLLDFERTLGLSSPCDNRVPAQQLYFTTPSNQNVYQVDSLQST
Assay [5] addresses Voltage-gated potassium channel subunit beta-2 (Rattus norvegicus) (UniProt P62483). In words: inhibitors of rat Kvbeta2 reductase activity – biochemical, NADPH fluorescence, primary screen (AID 622;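 active = fluorescence slope higher than the sample average by over 3 SD, cut at about -0.22 in these data, passing the limit was not always enough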;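 note: slope of raw intensity against log time taken from 70 to 1610 s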). The note with it: recombinant KvBeta, 4-cyanobenzaldehyde reduction, at 10 µM, stronger effect = higher value.
The target is the same in assay [6]. In words: enhancers of rat Kvbeta2 NADPH turnover – biochemical, NADPH fluorescence, primary screen (AID 623).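 Note: fluorescence intensity change per second fitted from 20 to 320 s.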 Particulars: Recombinant KvBeta, NADPH fluorescence decrease slope, 10 min; at 10 µM; stronger effect = lower value.
The target in assay [7] is Alpha-2C adrenergic receptor (Homo sapiens) (UniProt P18825). Put plainly: compounds altering alpha2C-coupled GIRK flux – cell-based, HEK293 alpha2C/GIRK1/2, thallium flux, primary screen (AID 624;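 active = fluorescence slope after compound addition differing from the mean of all screened samples at 99.7% confidence, in either direction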;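 note: slope of fluorescence ratio to pre-addition baseline per second over 15 to 24 s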). The note with it: thallium flux BTC fluorescence, at 10 µM, actives lie on both sides.
Chain of Alpha-2C adrenergic receptor (Homo sapiens) (P18825 whole entry, looked up): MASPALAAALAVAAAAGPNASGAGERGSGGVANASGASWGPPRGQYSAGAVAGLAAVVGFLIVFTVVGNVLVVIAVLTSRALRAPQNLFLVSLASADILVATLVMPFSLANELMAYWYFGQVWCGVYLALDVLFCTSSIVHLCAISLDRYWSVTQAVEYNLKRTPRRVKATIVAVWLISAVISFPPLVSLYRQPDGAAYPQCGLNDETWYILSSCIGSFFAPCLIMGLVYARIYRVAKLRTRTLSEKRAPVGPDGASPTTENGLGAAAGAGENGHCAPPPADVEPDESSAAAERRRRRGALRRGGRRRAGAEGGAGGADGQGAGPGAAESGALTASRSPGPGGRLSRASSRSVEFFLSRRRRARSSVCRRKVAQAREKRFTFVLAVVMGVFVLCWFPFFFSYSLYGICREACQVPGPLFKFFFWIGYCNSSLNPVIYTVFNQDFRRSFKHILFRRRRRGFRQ
Assay [8] can be described thus: inhibitors of larval lipid processing in zebrafish, primary screen, whole organism, PED6 fluorescence, gall bladder and intestine (AID 686;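 active = a full or partial loss of lipid-probe fluorescence in the fish gall bladder, intestine or both, judged by eye; inactive = no fluorescence loss, or compound toxic to the fish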;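 note: larvae 5 to 7 days old with five fish per well; signal comes from phospholipase A2 cleavage of quenched PED6 carried via bile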). The note with it: Zebrafish larvae PED6 lipid processing, fluorescence scoring; screened at 20 µM (by protocol). In short, it runs like this: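 Incubation: overnight exposure of larvae to compound plus PED6 / Test system: live zebrafish larvae aged 5-7 days, whole organism / Amount: 5 larvae per well / Read-out basis: visual per-well fluorescence inhibition score / Signal: visual fluorescence microscopy scoring of gall bladder, gut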

Assay [9] can be described thus: loss of swimming-algae plug formation – whole organism, Chlamydomonas reinhardtii, WT vs cilia-less mutant, absorbance, 96-well, primary screen (AID 463189;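 active = inhibition at or above 50% relative to wild type and mutant plate controls; inactive = inhibition below 50%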;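 note: 0% = wild type cc124 cells in DMSO and 100% = ciliumless bld1 mutant cells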). Particulars: Chlamydomonas reinhardtii gravitaxis, OD600 absorbance, 2 days; at 10 µM; stronger effect = higher value.
Setting [10] is: measured here: cell density z-score.
The mark [11] stands for this setting: measured here: nuclear c-Myc green intensity z-score.
[12] abbreviates: measured here: nuclear pErk red intensity z-score, stronger effect = higher value.

The record followed here is PubChem BioAssay.

A word on the inhibition: it is the drop in the measured response relative to a control, in per cent.

The source made the active and inactive calls.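 Rule for the calls, unless noted: active = NADPH fluorescence slope more negative than the mean of all samples by about 3 SD, 99.7% confidence; inactive = the rest.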

Chain of Voltage-gated potassium channel subunit beta-2 (Rattus norvegicus) (P62483 whole entry, looked up): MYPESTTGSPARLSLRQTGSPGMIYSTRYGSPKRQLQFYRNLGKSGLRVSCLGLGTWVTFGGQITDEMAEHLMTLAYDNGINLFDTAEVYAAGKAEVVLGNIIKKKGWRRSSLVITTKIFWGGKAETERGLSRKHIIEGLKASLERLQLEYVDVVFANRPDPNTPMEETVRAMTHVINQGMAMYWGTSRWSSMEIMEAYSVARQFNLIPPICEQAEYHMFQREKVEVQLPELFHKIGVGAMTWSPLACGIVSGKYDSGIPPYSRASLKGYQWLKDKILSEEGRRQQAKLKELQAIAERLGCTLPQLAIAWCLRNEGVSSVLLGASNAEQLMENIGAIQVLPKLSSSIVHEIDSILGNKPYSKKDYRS

As to `CC(=O)N1CCC2(CC1)C(C#N)=C(N)Oc1n[nH]c(C(F)(F)F)c12`, in assay [1], the cell count came to 509. The inhibition in [1] was -9.9% (inactive); in assay [2] it was -79.8% (inactive); in assay [4], -1.12% (inactive); in [9], 10.5% (inactive). The molecule also displayed a nuclei count in [2] of 156%. In addition, the z-score in [3] (setting [10]) is 1.26; in assay [3] (setting [11]), 0.347; in assay [3] (setting [12]) it was -0.954. Moreover, the fluorescence slope in assay [5] is -0.349 (inactive). Further, in [6], the NADPH fluorescence slope is -1.5e-05 (inactive). For the same molecule, the slope in [7] was 0.00543 (inactive). Further, in [8], the molecule was classed as inactive.
Turning to `COc1cc(C2C(C#N)=C(N)Oc3cc(C)n(CCN4CCOCC4)c(=O)c32)cc(OC)c1OC` (stereo not given), the cell count in assay [1] came to 388. Moreover, the inhibition in [1] is 4% (inactive); in [2] it was -116% (inactive); in assay [4], -4.7% (inactive); in assay [9] it was -6.44% (inactive). The molecule also showed a nuclei count in assay [2] of 142%. For the same molecule, the z-score was -0.238 in assay [3] (setting [10]), -0.479 in assay [3] (setting [11]) and -0.461 in assay [3] (setting [12]). Moreover, the fluorescence slope in assay [5] is -0.468 (inactive). In addition, the NADPH fluorescence slope in assay [6] was -4.4e-05 (inactive). Besides, in assay [7], the slope was 0.0078 (inactive). The result in assay [8] was inactive.
Take `CC(=O)Oc1ccccc1C1OCCN1C(C)=O` (stereo not given): the cell count in assay [1] is 619. The inhibition was -6.5% (inactive) in assay [1], -38.8% (inactive) in assay [2], -2.69% (inactive) in assay [4] and -5.26% (inactive) in assay [9]. The nuclei count in assay [2] is 170%. Besides, the z-score was -0.208 in assay [3] (setting [10]), -0.565 in assay [3] (setting [11]) and 1.43 in assay [3] (setting [12]). Moreover, in assay [5], the fluorescence slope is -0.375 (inactive). For the same molecule, the NADPH fluorescence slope in assay [6] is -2.3e-05 (inactive). The slope in assay [7] is 0.00518 (inactive). Moreover, the call in assay [8] was inactive.
`Cc1cc(C)c2nc(SCCC#N)nc(C)c2c1`: the cell count in assay [1] amounted to 635. The inhibition was -4.4% (inactive) in assay [1], 9.3% (inactive) in assay [2], -2.91% (inactive) in assay [4] and 4.11% (inactive) in assay [9]. In assay [2], this molecule yielded a nuclei count of 157%. In addition, the z-score in assay [3] (setting [10]) is 0.288; in [3] (setting [11]) it was -0.415; in assay [3] (setting [12]) it was 1. Besides, the fluorescence slope in [5] is -0.508 (inactive). In addition, the NADPH fluorescence slope in assay [6] was -6.6e-05 (inactive). The slope in assay [7] was 0.00476 (inactive). Besides, the molecule was called inactive in assay [8].
For the molecule `COc1cccc(C(=O)N2CCN(S(=O)(=O)Cc3ccccc3)CC2)c1OC`, the cell count in [1] is 424. Besides, the inhibition in [1] is -16.3% (inactive); in [2], -254% (inactive); in assay [4], 12.7% (inactive); in assay [9], 17.5% (inactive). Also, the nuclei count in assay [2] is 195%. Further, the results for the z-score in assay [3] (setting [10]), in assay [3] (setting [11]) and in assay [3] (setting [12]) were 0.309, -0.845 and -0.459, respectively. In addition, the fluorescence slope in assay [5] was -0.291 (inactive). The NADPH fluorescence slope in assay [6] is 1.9e-05 (inactive). In assay [7], the slope is 0.00419 (inactive). For the same molecule, the outcome in [8] was inactive.
In the case of `CCOc1nc(SCCOc2ccc(C)cc2)nc(N(C)C)n1`, the cell count in assay [1] worked out at 346. Besides, the inhibition in assay [1] is -10.2% (inactive); in assay [2], -115% (inactive); in assay [4] it was 22.8% (inactive); in assay [9], 30.3% (inactive). In assay [2], this molecule had a nuclei count of 91.5%. The z-score was 2.72 in [3] (setting [10]), -0.00429 in assay [3] (setting [11]) and -0.85 in assay [3] (setting [12]). Moreover, the fluorescence slope in assay [5] is -0.474 (inactive). The NADPH fluorescence slope in assay [6] was 3.1e-05 (inactive). Moreover, the slope in assay [7] was 0.0074 (inactive). Besides, the molecule was classed as inactive in assay [8].
As for `CC1(C)NC(=O)N(CC(O)COc2ccccc2C(=O)Nc2ccccc2)C1=O` (stereo not given), the cell count in assay [1] turned out to be 418. The inhibition in assay [1] was -22.7% (inactive); in [2], -2.7% (inactive); in assay [4], 14% (inactive); in [9], 18.8% (inactive). In assay [2], the nuclei count came to 93.5%. Besides, the z-score in assay [3] (setting [10]) is -0.97; in assay [3] (setting [11]), 1.76; in assay [3] (setting [12]), -1.28. Moreover, the fluorescence slope in assay [5] was -0.495 (inactive). The NADPH fluorescence slope in [6] is -0.000337 (inactive). The slope in assay [7] was 0.00492 (inactive). Besides, the call in assay [8] was inactive.
Take `CCOc1nc(Oc2cccc(C(=O)O)c2)nc(Oc2cccc(C(=O)O)c2)n1`: the cell count in assay [1] is 627. Also, the inhibition is -14.8% (inactive) in assay [1], -46.5% (inactive) in assay [2], -1.12% (inactive) in assay [4] and 6.3% (inactive) in assay [9]. In addition, the nuclei count in assay [2] stood at 182%. In addition, the z-score in assay [3] (setting [10]) is 0.0666; in [3] (setting [11]), 0.636; in assay [3] (setting [12]), -0.0605. Moreover, the fluorescence slope in assay [5] is -0.538 (inactive). The NADPH fluorescence slope in assay [6] is -3.4e-05 (inactive). The slope in assay [7] is 0.00497 (inactive). Further, in [8], the molecule was called inactive.
Take `COCCNc1cc(C)c(C#N)c2nc3ccccc3n12`: the cell count in [1] was found to be 564. For the same molecule, the inhibition in assay [1] is 2.6% (inactive); in assay [2], -78.8% (inactive); in assay [4], 13.9% (inactive); in assay [9], -12.3% (inactive). The molecule further showed a nuclei count in assay [2] of 108%. In addition, the figures for the z-score in assay [3] (setting [10]), in [3] (setting [11]) and in assay [3] (setting [12]) were -2.44, 1.04 and -1.31, respectively. Moreover, the fluorescence slope in assay [5] is -0.383 (inactive). The NADPH fluorescence slope in [6] is 1.2e-06 (inactive). Moreover, the slope in [7] is 0.00535 (inactive). Also, the molecule was called inactive in assay [8].
Consider `CCCCNC1=C(Br)C(=O)CC(C)(C)C1`, for which the cell count in assay [1] is 372. Moreover, the inhibition was -30.7% (inactive) in assay [1], -34.3% (inactive) in assay [2], 11.9% (inactive) in assay [4] and 23.6% (inactive) in [9]. In assay [2], the nuclei count came out at 101%. Moreover, the values for the z-score in [3] (setting [10]), in [3] (setting [11]) and in [3] (setting [12]) were -0.472, 1.05 and 0.291, respectively. In assay [5], the fluorescence slope was -0.52 (inactive). For the same molecule, in [6], the NADPH fluorescence slope is -9.2e-05 (inactive). Also, the slope in assay [7] is 0.00547 (inactive). Moreover, the molecule was called inactive in assay [8].
